B1: Osa-1-4 twister ribozyme (parent)
chain: CCGCCUAACACUGCCAAUGCCGGUCCCAAGCCCGGAUAAAAGUGGAGGGGGCGG

Variants of: B1
Test: self-cleavage, relative activity (ratio to wild type); higher = more cleavage; co-transcriptional
Method in brief: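 For each read, cleavage status was taken from whether upstream sequence was present. The reads came from an Oryza sativa twister ribozyme of 54 nucleotides, whose DNA template was synthesised with 97 % wild-type base and 1 % of each other base at the 48 positions downstream of the cleavage site. The template was transcribed in vitro at 37 °C for 2 h with co-transcriptional self-cleavage, and the RNA was reverse-transcribed using a template-switching oligonucleotide, PCR-amplified and deep-sequenced. Relative activity is the fraction cleaved normalised to wild type.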

Question: With A46U G49A as the variant, how does the self-cleavage read?
Answer: 0.04

Question: For A46U G49U, which self-cleavage is on record?
Answer: 0.05

Question: Which self-cleavage does the source give for A46U G49C here?
Answer: 0.04

Question: For G47C U37A, which self-cleavage is on record?
Answer: 0.09

Question: With G47C U37C as the variant, how does the self-cleavage read?
Answer: 0.15

Question: For G47C U37G, which self-cleavage is on record?
Answer: 0.21

Question: With A46G G30C as the variant, how does the self-cleavage read?
Answer: 0.01

Question: For A46G G30U, which self-cleavage is on record?
Answer: 0.03

Question: With A46G G30A as the variant, how does the self-cleavage read?
Answer: 0.02

Question: Which self-cleavage does the source give for A46G C11A here?
Answer: 0.06

Question: With A46G C11G as the variant, how does the self-cleavage read?
Answer: 0.04

Question: With A46G C11U as the variant, how does the self-cleavage read?
Answer: 0.06

Question: Which self-cleavage does the source give for A46G A7C here?
Answer: 0.02

Question: With A46G A7G as the variant, how does the self-cleavage read?
Answer: 0.05

Question: For A46G A7U, which self-cleavage is on record?
Answer: 0.01

Question: For A46U C31A, which self-cleavage is on record?
Answer: 0.02

Question: For A46U C31G, which self-cleavage is on record?
Answer: 0.04

Question: For A46U C31U, which self-cleavage is on record?
Answer: 0.04

Question: For G47C G53A, which self-cleavage is on record?
Answer: 0.1

Question: With G47C G53C as the variant, how does the self-cleavage read?
Answer: 0.06

Question: For G47C G53U, which self-cleavage is on record?
Answer: 0.08

Question: With G47A G51A as the variant, how does the self-cleavage read?
Answer: 0.12

Question: Which self-cleavage does the source give for G47A G51U here?
Answer: 0.09

Question: With G47A G51C as the variant, how does the self-cleavage read?
Answer: 0.05

Question: With A46U C15A as the variant, how does the self-cleavage read?
Answer: 0.05

Question: With A46U C15G as the variant, how does the self-cleavage read?
Answer: 0.08

Question: For A46U C15U, which self-cleavage is on record?
Answer: 0.06

Question: For A46U U37A, which self-cleavage is on record?
Answer: 0.05

Question: With A46U U37G as the variant, how does the self-cleavage read?
Answer: 0.11

Question: Which self-cleavage does the source give for A46U U37C here?
Answer: 0.09

Question: With A46U A7G as the variant, how does the self-cleavage read?
Answer: 0.07

Question: For A46U A7U, which self-cleavage is on record?
Answer: 0.04

Question: Which self-cleavage does the source give for A46U A7C here?
Answer: 0.02

Question: With A46G U12C as the variant, how does the self-cleavage read?
Answer: 0.05

Question: For A46G U12A, which self-cleavage is on record?
Answer: 0.05

Question: With A46G U12G as the variant, how does the self-cleavage read?
Answer: 0.07

Question: With G47U G48U as the variant, how does the self-cleavage read?
Answer: 0.05

Question: For G47U G48C, which self-cleavage is on record?
Answer: 0.05

Question: With G47U G48A as the variant, how does the self-cleavage read?
Answer: 0.04

Question: Which self-cleavage does the source give for G47A G49U here?
Answer: 0.04

Question: For G47A G49C, which self-cleavage is on record?
Answer: 0.04

Question: For G47A G49A, which self-cleavage is on record?
Answer: 0.05

Question: With A46G G22C as the variant, how does the self-cleavage read?
Answer: 0.02

Question: With A46G G22A as the variant, how does the self-cleavage read?
Answer: 0.08

Question: Which self-cleavage does the source give for A46G G22U here?
Answer: 0.06

Question: Which self-cleavage does the source give for A46U G13A here?
Answer: 0.03

Question: Which self-cleavage does the source give for A46U G13U here?
Answer: 0.01

Question: For A46U G13C, which self-cleavage is on record?
Answer: 0.02

Question: With A46G G53A as the variant, how does the self-cleavage read?
Answer: 0.07

Question: For A46G G53U, which self-cleavage is on record?
Answer: 0.07

Question: Which self-cleavage does the source give for A46G G53C here?
Answer: 0.03

Question: With A46U U12C as the variant, how does the self-cleavage read?
Answer: 0.06

Question: For A46U U12G, which self-cleavage is on record?
Answer: 0.07

Question: Which self-cleavage does the source give for A46U U12A here?
Answer: 0.07

Question: Which self-cleavage does the source give for G47C G50C here?
Answer: 0.08

Question: For G47C G50U, which self-cleavage is on record?
Answer: 0.07

Question: For G47C G50A, which self-cleavage is on record?
Answer: 0.13

Question: Which self-cleavage does the source give for G47A G50C here?
Answer: 0.07

Question: Which self-cleavage does the source give for G47A G50U here?
Answer: 0.09

Question: For G47A G50A, which self-cleavage is on record?
Answer: 0.36

Question: For G47U U37C, which self-cleavage is on record?
Answer: 0.37

Question: For G47U U37G, which self-cleavage is on record?
Answer: 0.51

Question: For G47U U37A, which self-cleavage is on record?
Answer: 0.23

Question: For A46U C21A, which self-cleavage is on record?
Answer: 0.07

Question: With A46U C21U as the variant, how does the self-cleavage read?
Answer: 0.06

Question: With A46U C21G as the variant, how does the self-cleavage read?
Answer: 0.02

Question: With A46U G45U as the variant, how does the self-cleavage read?
Answer: 0.03

Question: Which self-cleavage does the source give for A46U G45A here?
Answer: 0.08

Question: With A46U G45C as the variant, how does the self-cleavage read?
Answer: 0.04

Question: With G47A G54U as the variant, how does the self-cleavage read?
Answer: 0.34

Question: With G47A G54C as the variant, how does the self-cleavage read?
Answer: 0.15

Question: For G47A G54A, which self-cleavage is on record?
Answer: 0.18

Question: With A46G G47U as the variant, how does the self-cleavage read?
Answer: 0.06

Question: For A46G G47A, which self-cleavage is on record?
Answer: 0.06

Question: For A46G G47C, which self-cleavage is on record?
Answer: 0.03

Question: For A46G G45U, which self-cleavage is on record?
Answer: 0.03

Question: For A46G G45A, which self-cleavage is on record?
Answer: 0.06

Question: Which self-cleavage does the source give for A46G G45C here?
Answer: 0.03

Question: With G47C U18G as the variant, how does the self-cleavage read?
Answer: 0.24

Question: Which self-cleavage does the source give for G47C U18C here?
Answer: 0.1

Question: With G47C U18A as the variant, how does the self-cleavage read?
Answer: 0.12

Question: Which self-cleavage does the source give for A46U G51C here?
Answer: 0.05

Question: Which self-cleavage does the source give for A46U G51A here?
Answer: 0.09

Question: Which self-cleavage does the source give for A46U G51U here?
Answer: 0.06

— the RNAGym collection of RNA variant scans (doi:10.1002/anie.201605470)
